Values joined by “and” are separate entries in the source; they are usually repeats but may differ in a detail not shown here. Equal entries are not always repeated.
How the values were obtained:
Type in all cases: toxicity, cell-based
U2OS = assay: Multiplex assay against U2OS; details: human
Summary of the method: (§1)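 Live cells carried four stains from seeding: Hoechst33342, BioTracker Green Microtubule Cytoskeleton Dye, MitoTracker Red and Annexin V Alexa Fluor 680. They were imaged on a CQ1 microscope at 37°C and 5% CO2 after compound addition. Using CellPathfinder machine-learning gating, cells were split into Hoechst high-intensity objects or normal cells, normal cells into healthy, pyknosed or fragmented nuclei, and pyknosed cells into mitotic or apoptotic; tubulin, mitochondrial-mass and membrane-permeability phenotypes are per cents of healthy-nucleus cells.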

Fibroblast = assay: Multiplex assay against human fibroblast; summary of the method: as §1
HEK-293T = assay: Multiplex assay against HEK293T; details: human; summary of the method: as §1
[1] = 12 h, 1 µM, compound concentration 1 uM
[2] = 12 h, 10 µM, compound concentration 10 uM
[3] = 24 h, 1 µM, compound concentration 1 uM
[4] = 24 h, 10 µM, compound concentration 10 uM
[5] = 48 h, 1 µM, compound concentration 1 uM
[6] = 48 h, 10 µM, compound concentration 10 uM

## C[C@H](C[C@H](N)C(=O)O)C(=O)O [2S,4R-4-METHYLGLUTAMATE]
U2OS; [1]
  Population Apoptotic (%): 31.91% and 61.54%
  Population Fragmented Nuclei (%): 3.36% and 4%
  Population Healthy Nuclei (%): 85.37% and 85.6%
  Population Hoechst High Intensity Objects (%): 0%
  Population Membrane Permeable-Phenotype (%): 2.25% and 5.61%
  Population Mitochondria Different-Phenotype (%): 0% and 3.74%
  Population Mitotic Cells (%): 68.09% and 38.46%
  Population Normal (%): 100%
  Population Pyknosed Nuclei (%): 11.27% and 10.4%
  Population Tubulin-Different-Phenotype (%): 0.28% and 0%
U2OS; [2]
  Population Apoptotic (%): 36.84% and 47.06%
  Population Fragmented Nuclei (%): 0.57% and 3.31%
  Population Healthy Nuclei (%): 88.51% and 85.43%
  Population Hoechst High Intensity Objects (%): 0%
  Population Membrane Permeable-Phenotype (%): 1.95% and 3.88%
  Population Mitochondria Different-Phenotype (%): 0.32% and 6.98%
  Population Mitotic Cells (%): 63.16% and 52.94%
  Population Normal (%): 100%
  Population Pyknosed Nuclei (%): 10.92% and 11.26%
  Population Tubulin-Different-Phenotype (%): 3.25% and 0.78%
  Total Cell Count: 348 and 151
U2OS; [3]
  Population Apoptotic (%): 54.55% and 80%
  Population Fragmented Nuclei (%): 3.12% and 6.67%
  Population Healthy Nuclei (%): 86.79% and 84.24%
  Population Hoechst High Intensity Objects (%): 0% and 0.6%
  Population Membrane Permeable-Phenotype (%): 1.48% and 3.6%
  Population Mitochondria Different-Phenotype (%): 0% and 5.04%
  Population Mitotic Cells (%): 45.45% and 20%
  Population Normal (%): 100% and 99.4%
  Population Pyknosed Nuclei (%): 10.09% and 9.09%
  Population Tubulin-Different-Phenotype (%): 0.42% and 0%
U2OS; [4]
  Population Apoptotic (%): 38.3% and 31.25%
  Population Fragmented Nuclei (%): 0.43% and 1.99%
  Population Healthy Nuclei (%): 89.42% and 90.05%
  Population Hoechst High Intensity Objects (%): 0.22% and 0%
  Population Membrane Permeable-Phenotype (%): 1.45% and 3.31%
  Population Mitochondria Different-Phenotype (%): 0.48% and 3.87%
  Population Mitotic Cells (%): 61.7% and 68.75%
  Population Normal (%): 99.78% and 100%
  Population Pyknosed Nuclei (%): 10.15% and 7.96%
  Population Tubulin-Different-Phenotype (%): 1.45% and 0.55%
  Total Cell Count: 464 and 201
U2OS; [5]
  Population Apoptotic (%): 50% and 51.52%
  Population Fragmented Nuclei (%): 3.72% and 3.91%
  Population Healthy Nuclei (%): 89.03% and 84.34%
  Population Hoechst High Intensity Objects (%): 0%
  Population Membrane Permeable-Phenotype (%): 1.47% and 2.11%
  Population Mitochondria Different-Phenotype (%): 0% and 2.95%
  Population Mitotic Cells (%): 50% and 48.48%
  Population Normal (%): 100%
  Population Pyknosed Nuclei (%): 7.24% and 11.74%
  Population Tubulin-Different-Phenotype (%): 1.02% and 1.27%
U2OS; [6]
  Population Apoptotic (%): 54.05% and 54.84%
  Population Fragmented Nuclei (%): 2.19% and 2.47%
  Population Healthy Nuclei (%): 89.7% and 89.01%
  Population Hoechst High Intensity Objects (%): 0%
  Population Membrane Permeable-Phenotype (%): 1.1% and 1.23%
  Population Mitochondria Different-Phenotype (%): 0.12% and 1.23%
  Population Mitotic Cells (%): 45.95% and 45.16%
  Population Normal (%): 100%
  Population Pyknosed Nuclei (%): 8.11% and 8.52%
  Population Tubulin-Different-Phenotype (%): 1.47% and 0.31%
  Total Cell Count: 913 and 364
Fibroblast; [1]
  Population Apoptotic (%): 17.14% and 40%
  Population Fragmented Nuclei (%): 10.46% and 7.78%
  Population Healthy Nuclei (%): 66.67% and 77.25%
  Population Hoechst High Intensity Objects (%): 0%
  Population Membrane Permeable-Phenotype (%): 1.96% and 3.1%
  Population Mitochondria Different-Phenotype (%): 8.82% and 6.98%
  Population Mitotic Cells (%): 82.86% and 60%
  Population Normal (%): 100%
  Population Pyknosed Nuclei (%): 22.88% and 14.97%
  Population Tubulin-Different-Phenotype (%): 9.8% and 13.95%
  Total Cell Count: 153 and 167
Fibroblast; [2]
  Population Apoptotic (%): 12.5% and 8.57%
  Population Fragmented Nuclei (%): 12.57% and 5.6%
  Population Healthy Nuclei (%): 64.57% and 79.31%
  Population Hoechst High Intensity Objects (%): 0%
  Population Mitochondria Different-Phenotype (%): 11.5% and 11.96%
  Population Mitotic Cells (%): 87.5% and 91.43%
  Population Normal (%): 100%
  Population Pyknosed Nuclei (%): 22.86% and 15.09%
  Population Tubulin-Different-Phenotype (%): 17.7% and 19.02%
  Total Cell Count: 175 and 232
Fibroblast; [3]
  Population Fragmented Nuclei (%): 9.47% and 7.6%
  Population Healthy Nuclei (%): 73.16% and 83.04%
  Population Hoechst High Intensity Objects (%): 0%
  Population Membrane Permeable-Phenotype (%): 3.6% and 1.41%
  Population Mitochondria Different-Phenotype (%): 2.16% and 9.86%
  Population Mitotic Cells (%): 90.91% and 68.75%
  Population Normal (%): 100%
  Population Pyknosed Nuclei (%): 17.37% and 9.36%
  Population Tubulin-Different-Phenotype (%): 12.95% and 10.56%
  Total Cell Count: 190 and 171
Fibroblast; [4]
  Population Apoptotic (%): 19.35% and 15.79%
  Population Fragmented Nuclei (%): 10.38% and 3.95%
  Population Healthy Nuclei (%): 72.68% and 87.72%
  Population Hoechst High Intensity Objects (%): 0%
  Population Membrane Permeable-Phenotype (%): 6.02% and 0%
  Population Mitochondria Different-Phenotype (%): 6.02% and 4.5%
  Population Mitotic Cells (%): 80.65% and 84.21%
  Population Normal (%): 100%
  Population Pyknosed Nuclei (%): 16.94% and 8.33%
  Population Tubulin-Different-Phenotype (%): 18.05% and 14.5%
  Total Cell Count: 183 and 228
Fibroblast; [5]
  Population Apoptotic (%): 16.67% and 37.5%
  Population Fragmented Nuclei (%): 6.91% and 10.23%
  Population Healthy Nuclei (%): 84.79% and 85.23%
  Population Hoechst High Intensity Objects (%): 0%
  Population Membrane Permeable-Phenotype (%): 1.63% and 1.33%
  Population Mitotic Cells (%): 83.33% and 62.5%
  Population Normal (%): 100%
  Population Pyknosed Nuclei (%): 8.29% and 4.55%
  Population Tubulin-Different-Phenotype (%): 10.33% and 18%
  Total Cell Count: 217 and 176
Fibroblast; [6]
  Population Apoptotic (%): 28.57% and 21.43%
  Population Fragmented Nuclei (%): 9.04% and 3.43%
  Population Healthy Nuclei (%): 83.51% and 90.56%
  Population Hoechst High Intensity Objects (%): 0%
  Population Membrane Permeable-Phenotype (%): 0% and 2.37%
  Population Mitotic Cells (%): 71.43% and 78.57%
  Population Normal (%): 100%
  Population Pyknosed Nuclei (%): 7.45% and 6.01%
  Population Tubulin-Different-Phenotype (%): 10.83% and 15.64%
  Total Cell Count: 188 and 233
HEK-293T; [1]
  Population Apoptotic (%): 6.61% and 13.76%
  Population Fragmented Nuclei (%): 2.69% and 5.93%
  Population Hoechst High Intensity Objects (%): 0.59% and 0.74%
  Population Membrane Permeable-Phenotype (%): 0% and 5.56%
  Population Mitochondria Different-Phenotype (%): 31.22% and 27.78%
  Population Mitotic Cells (%): 93.39% and 86.24%
  Population Normal (%): 99.41% and 99.26%
  Population Pyknosed Nuclei (%): 36.12% and 80.74%
  Total Cell Count: 337 and 136
HEK-293T; [2]
  Population Apoptotic (%): 7.2% and 16.44%
  Population Fragmented Nuclei (%): 3.38% and 3.49%
  Population Hoechst High Intensity Objects (%): 0%
  Population Membrane Permeable-Phenotype (%): 0%
  Population Mitochondria Different-Phenotype (%): 31.06% and 20%
  Population Mitotic Cells (%): 92.8% and 83.56%
  Population Normal (%): 100%
  Population Pyknosed Nuclei (%): 42.23% and 84.88%
  Population Tubulin-Different-Phenotype (%): 3.73% and 10%
  Total Cell Count: 296 and 172
HEK-293T; [3]
  Population Apoptotic (%): 6.4% and 17.39%
  Population Fragmented Nuclei (%): 1.63% and 2.47%
  Population Healthy Nuclei (%): 75.77% and 26.54%
  Population Hoechst High Intensity Objects (%): 0.36% and 0%
  Population Membrane Permeable-Phenotype (%): 1.67% and 0%
  Population Mitochondria Different-Phenotype (%): 13.13% and 13.95%
  Population Mitotic Cells (%): 93.6% and 82.61%
  Population Normal (%): 99.64% and 100%
  Population Tubulin-Different-Phenotype (%): 10.5% and 2.33%
HEK-293T; [4]
  Population Apoptotic (%): 10.99% and 23.73%
  Population Fragmented Nuclei (%): 1.21% and 2.99%
  Population Healthy Nuclei (%): 80.4% and 38.31%
  Population Hoechst High Intensity Objects (%): 0%
  Population Membrane Permeable-Phenotype (%): 0.5% and 0%
  Population Mitochondria Different-Phenotype (%): 14.57% and 6.49%
  Population Mitotic Cells (%): 89.01% and 76.27%
  Population Normal (%): 100%
  Population Tubulin-Different-Phenotype (%): 7.29% and 2.6%
  Total Cell Count: 495 and 201
HEK-293T; [5]
  Population Fragmented Nuclei (%): 3.3% and 2.56%
  Population Healthy Nuclei (%): 86.59% and 58.46%
  Population Hoechst High Intensity Objects (%): 0% and 2.5%
  Population Membrane Permeable-Phenotype (%): 4.15% and 2.63%
  Population Mitochondria Different-Phenotype (%): 11.93% and 28.95%
  Population Mitotic Cells (%): 93.48% and 76.32%
  Population Normal (%): 100% and 97.5%
HEK-293T; [6]
  Population Apoptotic (%): 11.21% and 22.54%
  Population Fragmented Nuclei (%): 1.13% and 2.5%
  Population Healthy Nuclei (%): 90.25% and 75.31%
  Population Hoechst High Intensity Objects (%): 0% and 0.93%
  Population Membrane Permeable-Phenotype (%): 3.93% and 1.24%
  Population Mitochondria Different-Phenotype (%): 12.14% and 16.6%
  Population Mitotic Cells (%): 88.79% and 77.46%
  Population Normal (%): 100% and 99.07%
  Population Pyknosed Nuclei (%): 8.62% and 22.19%

Source: ChEMBL document CHEMBL5724801, “EUbOPEN Chemogenomics Library - Multiplex” (2024)
